The results in this text go back to ChEMBL document CHEMBL5113423, “Discovery and preclinical profile of sudapyridine (WX-081), a novel anti-tuberculosis agent” (Bioorg Med Chem Lett, 2022).

The subject of data set [1] is Mycobacterium tuberculosis. Kind of data set: Antimycobacterial activity against Mycobacterium tuberculosis H37Rv assessed as mycobacterial growth inhibition by microplate alamar blue assay. It is filed as functional. An outline of the steps: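 M. tuberculosis H37Rv under normoxic conditions, microplate alamar blue assay (MABA) following Cho et al. Read-out is MIC.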
For orientation: The colour change of resazurin is a common sign of viable cells or microbes.

A short description of data set [2]: Cytotoxicity against human HeLa cells. In kind it is toxicity, cell-based.
Data set [3] relates to Mycobacterium tuberculosis. Kind of data set: Antimycobacterial activity against Mycobacterium tuberculosis H37Rv assessed as mycobacterial growth inhibition by low oxygen recovery assay. In kind it is functional. An outline of the steps: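 M. tuberculosis H37Rv under hypoxic conditions, low-oxygen recovery assay (LORA) following Cho et al. Read-out is MIC.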
Data set [4] is described as follows: Cytotoxicity against African green monkey Vero cells. Particulars: chlorocebus sabaeus. It is filed as toxicity, cell-based.
Data set [5] deals with Mycobacterium tuberculosis. Kind of data set: Antimycobacterial activity against drug-sensitive Mycobacterium tuberculosis assessed as mycobacterial growth inhibition. It is filed as functional.
Data set [6] concerns Cardiac Purkinje fiber. Description: Effect on rabbit Purkinje fiber assessed as change in concentration of maximum upstroke velocity. In kind it is functional, Oryctolagus cuniculus.
For data set [7], the target named is Sodium channel protein type 5 subunit alpha (Homo sapiens, UniProt Q14524). Description: Inhibition of Nav1.5 (unknown origin).
For data set [8], the target named is Voltage-gated inwardly rectifying potassium channel KCNH2 (Homo sapiens, UniProt Q12809). Kind of data set: Inhibition of human ERG. It is filed as toxicity.
The target of data set [9] is Voltage-dependent L-type calcium channel subunit alpha-1C (Homo sapiens, UniProt Q13936). Kind of data set: Inhibition of human Cav1.2.
The subject of data set [10] is Mycolicibacterium peregrinum. Description: Antimycobacterial activity against Mycobacterium peregrinum ATCC700686 assessed as mycobacterial growth inhibition. In kind it is functional.
Data set [11] concerns Mycolicibacterium smegmatis. Kind of data set: Antimycobacterial activity against Mycobacterium smegmatis ATCC700084 assessed as mycobacterial growth inhibition. In kind it is functional.
The test system of data set [12] is Mycolicibacterium smegmatis. Kind of data set: Antimycobacterial activity against Mycobacterium smegmatis ATCC19420 assessed as mycobacterial growth inhibition. It is filed as functional.

≈ marks a conversion by molar mass, not a printed value. Some results are limits rather than exact numbers.

Chain of Voltage-dependent L-type calcium channel subunit alpha-1C (Q13936 whole entry): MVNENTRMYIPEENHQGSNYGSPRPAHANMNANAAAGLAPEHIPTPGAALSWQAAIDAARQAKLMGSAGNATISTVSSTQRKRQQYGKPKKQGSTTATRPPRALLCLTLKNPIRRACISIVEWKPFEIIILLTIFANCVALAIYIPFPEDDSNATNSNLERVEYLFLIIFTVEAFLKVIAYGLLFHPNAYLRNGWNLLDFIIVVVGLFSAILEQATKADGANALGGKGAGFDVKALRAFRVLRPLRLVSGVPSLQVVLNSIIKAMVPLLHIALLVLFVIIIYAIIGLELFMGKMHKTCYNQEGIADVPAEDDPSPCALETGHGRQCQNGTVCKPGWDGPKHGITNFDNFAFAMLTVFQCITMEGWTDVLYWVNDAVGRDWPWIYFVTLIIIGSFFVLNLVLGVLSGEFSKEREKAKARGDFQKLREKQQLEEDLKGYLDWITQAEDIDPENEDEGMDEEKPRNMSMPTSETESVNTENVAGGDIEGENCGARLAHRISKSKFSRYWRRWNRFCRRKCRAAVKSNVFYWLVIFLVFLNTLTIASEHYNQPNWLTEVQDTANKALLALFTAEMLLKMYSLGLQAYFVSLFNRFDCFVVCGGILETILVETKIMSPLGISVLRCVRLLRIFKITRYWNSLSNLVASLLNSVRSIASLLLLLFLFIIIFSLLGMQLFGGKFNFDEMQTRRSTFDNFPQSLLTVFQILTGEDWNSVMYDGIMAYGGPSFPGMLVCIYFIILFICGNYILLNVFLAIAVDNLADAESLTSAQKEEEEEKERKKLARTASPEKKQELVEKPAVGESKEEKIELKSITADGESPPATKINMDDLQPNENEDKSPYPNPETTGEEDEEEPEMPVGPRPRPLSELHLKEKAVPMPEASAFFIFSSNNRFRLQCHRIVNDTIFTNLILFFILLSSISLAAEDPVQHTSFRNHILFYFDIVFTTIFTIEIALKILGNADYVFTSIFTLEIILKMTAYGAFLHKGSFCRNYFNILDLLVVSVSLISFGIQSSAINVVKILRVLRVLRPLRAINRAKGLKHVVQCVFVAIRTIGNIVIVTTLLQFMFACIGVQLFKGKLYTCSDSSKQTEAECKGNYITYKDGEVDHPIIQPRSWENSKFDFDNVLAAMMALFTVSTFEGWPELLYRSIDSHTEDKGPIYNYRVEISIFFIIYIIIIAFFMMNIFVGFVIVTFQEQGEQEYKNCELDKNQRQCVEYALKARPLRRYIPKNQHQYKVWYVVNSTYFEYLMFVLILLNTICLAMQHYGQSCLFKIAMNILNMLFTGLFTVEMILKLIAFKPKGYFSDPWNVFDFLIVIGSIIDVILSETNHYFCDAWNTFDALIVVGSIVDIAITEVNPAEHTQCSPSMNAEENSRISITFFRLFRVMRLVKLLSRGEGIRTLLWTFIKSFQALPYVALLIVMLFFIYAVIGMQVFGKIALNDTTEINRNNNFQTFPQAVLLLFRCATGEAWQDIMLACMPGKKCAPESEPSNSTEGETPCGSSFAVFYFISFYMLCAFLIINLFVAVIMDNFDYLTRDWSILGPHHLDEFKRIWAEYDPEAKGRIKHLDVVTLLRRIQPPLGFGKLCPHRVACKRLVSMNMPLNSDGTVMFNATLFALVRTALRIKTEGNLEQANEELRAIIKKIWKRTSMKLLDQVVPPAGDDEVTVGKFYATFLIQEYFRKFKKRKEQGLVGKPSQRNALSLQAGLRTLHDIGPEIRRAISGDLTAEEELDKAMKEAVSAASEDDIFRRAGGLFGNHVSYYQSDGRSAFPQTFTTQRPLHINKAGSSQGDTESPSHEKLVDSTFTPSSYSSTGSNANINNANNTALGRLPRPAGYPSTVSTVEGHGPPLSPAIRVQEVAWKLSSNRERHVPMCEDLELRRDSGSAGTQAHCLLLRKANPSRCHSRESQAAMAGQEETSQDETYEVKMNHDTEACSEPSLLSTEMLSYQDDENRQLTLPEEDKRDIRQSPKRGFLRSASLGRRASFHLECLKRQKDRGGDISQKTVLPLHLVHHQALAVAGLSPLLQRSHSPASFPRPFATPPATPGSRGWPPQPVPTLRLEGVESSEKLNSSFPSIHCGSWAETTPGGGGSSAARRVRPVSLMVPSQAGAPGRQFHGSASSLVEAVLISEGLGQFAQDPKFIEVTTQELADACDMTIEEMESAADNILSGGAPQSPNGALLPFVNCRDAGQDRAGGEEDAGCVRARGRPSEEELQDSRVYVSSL
Chain of Voltage-gated inwardly rectifying potassium channel KCNH2 (Q12809 whole entry): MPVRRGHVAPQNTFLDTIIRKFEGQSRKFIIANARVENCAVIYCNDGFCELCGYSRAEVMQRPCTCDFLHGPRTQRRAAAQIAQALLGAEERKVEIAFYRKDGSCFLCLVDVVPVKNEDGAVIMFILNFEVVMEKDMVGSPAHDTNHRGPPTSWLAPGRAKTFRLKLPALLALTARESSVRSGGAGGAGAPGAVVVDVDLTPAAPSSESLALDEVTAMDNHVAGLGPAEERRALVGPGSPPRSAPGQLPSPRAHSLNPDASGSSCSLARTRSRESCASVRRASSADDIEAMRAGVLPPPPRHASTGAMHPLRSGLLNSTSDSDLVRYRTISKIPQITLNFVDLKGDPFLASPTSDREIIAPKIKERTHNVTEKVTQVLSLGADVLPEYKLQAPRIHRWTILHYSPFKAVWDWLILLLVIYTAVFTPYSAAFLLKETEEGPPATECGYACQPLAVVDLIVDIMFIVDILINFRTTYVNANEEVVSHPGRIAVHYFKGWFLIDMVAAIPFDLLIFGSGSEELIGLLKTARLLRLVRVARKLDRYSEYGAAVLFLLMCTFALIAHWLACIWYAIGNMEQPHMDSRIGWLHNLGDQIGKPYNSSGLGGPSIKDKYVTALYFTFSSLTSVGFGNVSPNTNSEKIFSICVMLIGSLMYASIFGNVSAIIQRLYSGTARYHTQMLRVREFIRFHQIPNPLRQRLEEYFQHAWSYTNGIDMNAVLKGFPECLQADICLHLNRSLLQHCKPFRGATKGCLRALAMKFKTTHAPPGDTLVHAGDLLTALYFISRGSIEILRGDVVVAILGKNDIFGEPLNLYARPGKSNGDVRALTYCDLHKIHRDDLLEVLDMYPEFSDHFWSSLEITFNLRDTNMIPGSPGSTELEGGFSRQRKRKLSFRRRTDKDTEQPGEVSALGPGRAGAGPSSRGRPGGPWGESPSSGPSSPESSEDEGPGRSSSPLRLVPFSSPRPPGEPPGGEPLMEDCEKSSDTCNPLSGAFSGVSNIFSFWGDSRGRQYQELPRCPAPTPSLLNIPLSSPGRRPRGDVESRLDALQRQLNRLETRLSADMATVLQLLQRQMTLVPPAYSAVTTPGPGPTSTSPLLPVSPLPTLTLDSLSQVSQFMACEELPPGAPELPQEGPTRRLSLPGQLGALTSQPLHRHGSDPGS

The term MIC denotes the lowest concentration found to suppress growth. By CC50 is commonly meant the concentration giving 50% cytotoxicity. On to `COc1ncc(-c2ccccc2)cc1[C@@H](c1ccccc1)[C@@](O)(CCN(C)C)c1cccc(F)c1F`, for which the results for the MIC in data set [1] and in [3] were 0.6 µg/mL (≈ 1.23 µM) and 0.5 µg/mL (≈ 1.02 µM), respectively. For the same molecule, the CC50 in [2] was 28.1 µg/mL (≈ 57.5 µM); in [4] it was greater than 50 µg/mL.

As to `COc1nc(-c2ccccc2F)ccc1[C@@H](c1ccccc1)[C@@](O)(CCN(C)C)c1cccc2ccccc12`, the MIC in data set [1] was determined as 1.41 µg/mL (≈ 2.71 µM); in data set [3], 0.57 µg/mL (≈ 1.09 µM). In [4], the CC50 is greater than 50 µg/mL.

As for `COc1nc(-c2ccccc2Cl)ccc1[C@@H](c1ccccc1)[C@@](O)(CCN(C)C)c1cccc2ccccc12`, the MIC was determined as 1.17 µg/mL (≈ 2.18 µM) in data set [1] and 3.03 µg/mL (≈ 5.64 µM) in data set [3]. Moreover, the 50% cytotoxic concentration (CC50) was greater than 64 µg/mL in data set [2] and greater than 50 µg/mL in [4].

Take `COc1ncc(-c2ccccc2)cc1[C@@H](c1ccccc1)[C@@](O)(CCN(C)C)c1cc(F)cc(F)c1`: the MIC in [1] is 0.7 µg/mL (≈ 1.43 µM); in data set [3] it was 0.4 µg/mL (≈ 0.819 µM). Besides, the CC50 in data set [2] is 28.8 µg/mL (≈ 58.9 µM); in [4], greater than 50 µg/mL.

For the molecule `COc1nc(-c2ccc(Br)cc2)ccc1[C@@H](c1ccccc1)[C@@](O)(CCN(C)C)c1cccc2ccccc12`, the MIC in [1] and in data set [3] was 0.22 µg/mL (≈ 0.378 µM) each time. For the same molecule, the CC50 in data set [2] was greater than 64 µg/mL; in data set [4] it was greater than 50 µg/mL.

With `COc1nc(-c2ccc(Cl)c(F)c2)ccc1[C@@H](c1ccccc1)[C@@](O)(CCN(C)C)c1cccc2ccccc12`, the values for the MIC in data set [1] and in data set [3] were 0.19 µg/mL (≈ 0.342 µM) and 0.52 µg/mL (≈ 0.937 µM), respectively. The half-maximal cytotoxic concentration (CC50) in data set [2] was greater than 64 µg/mL; in data set [4], greater than 50 µg/mL.

For orientation: MIC50 means the lowest concentration that inhibits either 50% of growth or 50% of the strains tested, depending on the study. A word on the MIC90: it is the lowest concentration that inhibits either 90% of growth or 90% of the strains tested, depending on the study. On to `NNC(=O)c1ccncc1` [ISONIAZID], for which, in data set [5], the MIC50 turned out to be 0.024 µg/mL (≈ 0.175 µM) and the MIC90 is 0.032 µg/mL (≈ 0.233 µM).

Turning to `COc1nc(-c2ccc(C(F)(F)F)cc2)ccc1[C@@H](c1ccccc1)[C@@](O)(CCN(C)C)c1cccc2ccccc12`, the MIC in data set [1] amounted to 0.96 µg/mL (≈ 1.68 µM); in data set [3] it was 0.63 µg/mL (≈ 1.1 µM). The results for the CC50 in [2] and in data set [4] were greater than 64 µg/mL and greater than 50 µg/mL, respectively.

`COc1nc(-c2ccc(F)cc2)ccc1[C@@H](c1ccccc1)[C@@](O)(CCN(C)C)c1cccc2ccccc12`: the MIC in data set [1] worked out at 0.34 µg/mL (≈ 0.653 µM); in data set [3] it was 0.71 µg/mL (≈ 1.36 µM). In addition, the CC50 in [2] is greater than 64 µg/mL; in data set [4] it was greater than 50 µg/mL.

In the case of `COc1nc(-c2cccc(F)c2)ccc1[C@@H](c1ccccc1)[C@@](O)(CCN(C)C)c1cccc2ccccc12`, the MIC in data set [1] is 0.48 µg/mL (≈ 0.922 µM); in [3], 1.18 µg/mL (≈ 2.27 µM). The figures for the CC50 in [2] and in data set [4] were 62.8 µg/mL (≈ 121 µM) and greater than 50 µg/mL, respectively.

Turning to `COc1nc(C2CCOCC2)ccc1[C@@H](c1ccccc1)[C@@](O)(CCN(C)C)c1cccc2ccccc12`, the figures for the MIC in data set [1] and in [3] were 1.3 µg/mL (≈ 2.55 µM) and 2.7 µg/mL (≈ 5.29 µM), respectively. In addition, the CC50 in [2] was 22.5 µg/mL (≈ 44.1 µM); in [4], greater than 50 µg/mL.

On to `COc1nc(-c2ccsc2)ccc1[C@@H](c1ccccc1)[C@@](O)(CCN(C)C)c1cccc2ccccc12`, for which the CC50 in data set [2] was greater than 64 µg/mL; in [4] it was 24.4 µg/mL (≈ 48 µM).

`COc1nc(-c2cnsc2)ccc1[C@@H](c1ccccc1)[C@@](O)(CCN(C)C)c1cccc2ccccc12`: the MIC was determined as 1.9 µg/mL (≈ 3.73 µM) in data set [1] and 3.9 µg/mL (≈ 7.65 µM) in data set [3]. Besides, the figures for the CC50 in data set [2] and in [4] were 28.8 µg/mL (≈ 56.5 µM) and 26.3 µg/mL (≈ 51.6 µM), respectively.

With `NC[C@H]1O[C@H](O[C@H]2[C@H](O)[C@@H](O[C@H]3O[C@H](CO)[C@@H](O)[C@H](N)[C@H]3O)[C@H](N)C[C@@H]2N)[C@H](O)[C@@H](O)[C@@H]1O` [KANAMYCIN], in data set [5], the MIC50 came out at 1.22 µg/mL (≈ 2.52 µM) and the MIC90 was determined as 1.91 µg/mL (≈ 3.94 µM).

On to `COc1nc(-c2ccc(C#N)cc2)ccc1[C@@H](c1ccccc1)[C@@](O)(CCN(C)C)c1cccc2ccccc12`, for which the MIC in data set [1] was 0.44 µg/mL (≈ 0.834 µM); in data set [3] it was 0.77 µg/mL (≈ 1.46 µM). In addition, the CC50 in data set [2] was greater than 64 µg/mL; in [4] it was greater than 50 µg/mL.

Usually IC50 stands for the concentration needed to halve the response being measured. Turning to `CNCC[C@@](O)(c1cccc2ccccc12)[C@H](c1ccccc1)c1cc2cc(Br)ccc2nc1OC`, the Activity in [6] was determined as 0.3 µM. Besides, the IC50 in data set [7] is greater than 10 µM; in data set [8], 1.73 µM; in [9], 0.75 µM.

`CNCC[C@@](O)(c1cccc2ccccc12)[C@H](c1ccccc1)c1ccc(-c2ccc(Cl)cc2)nc1OC`: the Activity in data set [6] was greater than 3 µM. Besides, the results for the IC50 in data set [7], in data set [8] and in data set [9] were greater than 10 µM, 1.89 µM and greater than 3 µM, respectively.

Take `COc1ncc(-c2ccccc2)cc1[C@@H](c1ccccc1)[C@@](O)(CCN(C)C)c1cccc2ccccc12`: the MIC in [10] was 0.0625 µg/mL (≈ 0.124 µM); in [1], 1.1 µg/mL (≈ 2.19 µM); in [11], 0.0625 µg/mL (≈ 0.124 µM); in [12] it was 0.0312 µg/mL (≈ 0.0622 µM); in data set [3], 0.7 µg/mL (≈ 1.39 µM). The CC50 in data set [2] was 30.4 µg/mL (≈ 60.5 µM); in data set [4], greater than 50 µg/mL.

`COc1nc(-c2ccc(OC(F)(F)F)cc2)ccc1[C@@H](c1ccccc1)[C@@](O)(CCN(C)C)c1cccc2ccccc12`: the MIC in [1] stood at 0.03 µg/mL (≈ 0.0511 µM); in data set [3], 0.61 µg/mL (≈ 1.04 µM). For the same molecule, the figures for the CC50 in data set [2] and in [4] were greater than 64 µg/mL and greater than 50 µg/mL, respectively.

With `COc1nc(-c2cccc(Cl)c2)ccc1[C@@H](c1ccccc1)[C@@](O)(CCN(C)C)c1cccc2ccccc12`, the figures for the MIC in data set [1] and in [3] were 2.73 µg/mL (≈ 5.08 µM) and 1.36 µg/mL (≈ 2.53 µM), respectively. The molecule further yielded a CC50 in data set [4] greater than 50 µg/mL.

`CO[C@H]1/C=C/O[C@@]2(C)Oc3c(C)c(O)c4c(O)c(c(/C=N/N5CCN(C)CC5)c(O)c4c3C2=O)NC(=O)/C(C)=C\C=C\[C@H](C)[C@H](O)[C@@H](C)[C@@H](O)[C@@H](C)[C@H](OC(C)=O)[C@@H]1C` [RIFAMPIN]: in data set [5], the MIC50 worked out at 0.035 µg/mL (≈ 0.0425 µM) and the MIC90 is 0.057 µg/mL (≈ 0.0693 µM).

Regarding `COc1nc(C(C)(C)C)ccc1[C@@H](c1ccccc1)[C@@](O)(CCN(C)C)c1cccc2ccccc12`, the MIC in data set [1] came out at 1.3 µg/mL (≈ 2.69 µM); in [3], 2.7 µg/mL (≈ 5.59 µM). For the same molecule, the figures for the CC50 in [2] and in [4] were greater than 64 µg/mL and 27.6 µg/mL (≈ 57.2 µM), respectively.

For `COc1ccc(-c2ccc([C@@H](c3ccccc3)[C@@](O)(CCN(C)C)c3cccc4ccccc34)c(OC)n2)cc1`, the MIC came out at 0.33 µg/mL (≈ 0.62 µM) in [1] and 0.19 µg/mL (≈ 0.357 µM) in [3]. Moreover, the CC50 in [2] is greater than 64 µg/mL; in data set [4], greater than 50 µg/mL.

`COc1nc(C2CCCCC2)ccc1[C@@H](c1ccccc1)[C@@](O)(CCN(C)C)c1cccc2ccccc12`: the CC50 in data set [2] turned out to be 57.7 µg/mL (≈ 113 µM); in [4] it was 32.3 µg/mL (≈ 63.5 µM). Besides, the MIC in data set [3] was 1.8 µg/mL (≈ 3.54 µM).

Consider `COc1ncc(-c2ccccc2)cc1[C@@H](c1ccccc1)[C@@](O)(CCN(C)C)c1cc(F)ccc1F`, for which the MIC in data set [1] and in [3] was 0.7 µg/mL (≈ 1.43 µM) throughout. In data set [4], this molecule came in with a CC50 greater than 50 µg/mL.

As for `COc1nc(-c2ccncc2)ccc1[C@@H](c1ccccc1)[C@@](O)(CCN(C)C)c1cccc2ccccc12`, the MIC in data set [1] was determined as 0.7 µg/mL (≈ 1.39 µM). The figures for the CC50 in data set [2] and in data set [4] were 9.6 µg/mL (≈ 19.1 µM) and greater than 50 µg/mL, respectively.

For the molecule `COc1nc(-c2ccccc2)ccc1[C@@H](c1ccccc1)[C@@](O)(CCN(C)C)c1cccc2ccccc12`, the MIC came to 0.5 µg/mL (≈ 0.995 µM) in [10], 1 µg/mL (≈ 1.99 µM) in [11] and 1 µg/mL (≈ 1.99 µM) in [12].

Take `COc1ncc(-c2ccccc2)cc1[C@@H](c1ccccc1)[C@@](O)(CCN(C)C)c1ccccc1`: the MIC amounted to 1.5 µg/mL (≈ 3.31 µM) in data set [1] and 1.2 µg/mL (≈ 2.65 µM) in data set [3]. Moreover, the CC50 in data set [2] is 11.9 µg/mL (≈ 26.3 µM); in [4], greater than 50 µg/mL.
